Measurements reported in ChEMBL document CHEMBL1127455, “8-Azaxanthine derivatives as antagonists of adenosine receptors” (J Med Chem, 1994).

What was measured:
[1] = molecular target: T1, Adenosine receptor A1 (Bos taurus, UniProt P28190); assay: Affinity to A1 adenosine receptor was measured by the displacement of […] in bovine brain cortical membrane; format: cell membranes
T1 sequence (P28190 whole entry): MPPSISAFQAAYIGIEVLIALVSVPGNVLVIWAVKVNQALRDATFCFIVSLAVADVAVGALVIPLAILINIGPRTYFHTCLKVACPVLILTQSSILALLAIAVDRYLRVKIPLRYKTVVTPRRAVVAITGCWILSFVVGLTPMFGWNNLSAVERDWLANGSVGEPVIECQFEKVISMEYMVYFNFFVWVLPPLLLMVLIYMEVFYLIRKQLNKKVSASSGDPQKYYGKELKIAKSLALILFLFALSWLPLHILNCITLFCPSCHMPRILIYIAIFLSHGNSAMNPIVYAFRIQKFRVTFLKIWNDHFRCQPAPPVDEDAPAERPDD
Outline: (§1)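 Bovine cerebral cortex was homogenized in ice-cold 0.32 M sucrose with protease inhibitors and spun at 1000g, then 48000g, at 4 °C. The pellet was treated with adenosine deaminase (2 units/mL) at 37 °C for 60 min. Membranes (0.2-0.3 mg protein) were incubated in triplicate with about 1.2 nM [³H]CHA in Tris-HCl pH 7.7 with MgCl₂ at 25 °C for 45 min. Nonspecific binding was defined with 50 μM R-PIA. Binding was ended by GF/C filtration. Compounds were added in DMSO (2% solvent), up to 30 μM. IC50 was read from semilog plots, and Ki was derived using Kd 10.5 nM.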

[2] = organism: Bos taurus; assay: Ratio between the Ki values of A2 and A1 receptors
[3] = molecular target: Adenosine receptor A2a (Bos taurus); assay: Affinity to A2 adenosine receptor was measured by the displacement of [3H]-CGS- 21680 in bovine brain striatal membrane
[4] = molecular target: T1, Adenosine receptor A1; assay: Affinity for A1 adenosine receptor by displacement of […] in bovine brain cortical membrane; d= Inactive at highest tested concentration 30 uM; format: tissue-based; outline: as §1
[5] = test system: Adenosine A2 receptor (Bos taurus); assay: Displacement of [3H]-CGS- 21680 from A2 adenosine receptor in bovine brain striatal membrane at […]; settings: Striatum

| Ki [1] [µM] | Ratio [2] | Ki [3] [µM] | Ki [4] | inhibition [5] [%] | Compound |
| --- | --- | --- | --- | --- | --- |
| 114 |  |  |  |  | Cn1c(=O)c2c(nnn2C2CCCCC2O)n(C)c1=O (centres undefined) |
| 36 | 6.9 | 250 |  |  | Cn1c(=O)c2nn(C3CCCCC3)nc2n(C)c1=O |
| 14 |  |  |  |  | Cn1c(=O)c2c(nnn2-c2ccc(Cl)cc2N)n(C)c1=O |
| 1.6 | 13 | 21.7 |  |  | CCCn1c(=O)c2nn(C3CCCCC3)nc2n(CCC)c1=O |
|  |  |  | Not Active |  | Cn1c(=O)c2nn(C3CCCCC3O)nc2n(C)c1=O (centres undefined) |
|  |  |  | Not Active |  | Cn1c(=O)c2c(nnn2C)n(C)c1=O |
| 23 | 0.36 | 8.4 |  |  | Cn1c(=O)c2c(nnn2C2CCCCC2)n(C)c1=O |
| 1.5 |  |  |  |  | CCCn1c(=O)c2nn(-c3ccc(Cl)cc3N)nc2n(CCC)c1=O |
| 24 |  |  |  |  | Cn1c(=O)c2nn(-c3ccc(Cl)cc3N)nc2n(C)c1=O |
| 1.8 | 7.5 | 13.5 |  |  | CCCn1c(=O)c2c(nnn2C2CCCCC2O)n(CCC)c1=O (centres undefined) |
| 1.4 |  |  |  | 20 | CCCn1c(=O)c2nn(C3CCCCC3O)nc2n(CCC)c1=O (centres undefined) |
| 44 |  |  |  |  | CCCn1c(=O)c2c(nnn2-c2ccc(Cl)cc2N)n(CCC)c1=O |
| 1.1 |  |  |  |  | CCCn1c(=O)c2c(nnn2C2CCCCC2)n(CCC)c1=O |
| 1.3 | 10 | 13 |  |  | CCCn1c(=O)c2nn(C3CCCC3)nc2n(CCC)c1=O |
|  |  | 52.8 | Not Active |  | Cn1nc2c(=O)n(C)c(=O)n(C)c2n1 |
| 18 | 0.25 | 4.5 |  |  | Cn1c(=O)c2c(nnn2C2CC3CCC2C3)n(C)c1=O (centres undefined) |
| 0.34 | 29 | 10 |  |  | CCCn1c(=O)c2c(nnn2C2CCCC2)n(CCC)c1=O |
| 110 | 0.5 | 58 |  |  | Cn1c(=O)c2nn(C3CCCC3)nc2n(C)c1=O |
|  |  |  | Not Active |  | Cn1c(=O)c2nn[nH]c2n(C)c1=O |
| 31 | 1.6 | 49 |  |  | Cn1c(=O)c2nn(C3CC4CCC3C4)nc2n(C)c1=O (centres undefined) |
| 11 | 26 | 292 |  |  | Cn1c(=O)c2c(nnn2C2CCCC2)n(C)c1=O |

| Compound | Ki [1] [µM] | Ratio [2] | Ki [3] [µM] | Ki [4] | inhibition [5] [%] |
| --- | --- | --- | --- | --- | --- |
| Cn1c(=O)c2c(ncn2C)n(C)c1=O [CAFFEINE] | 29 |  |  |  |  |
